Source: PubChem BioAssay (several laboratories)
Pf gamet viab: kills late stage P. falciparum gametocytes | 150,000 compounds, 0.065% hits | P. falciparum stage V gametocytes, ATP luminescence, 24 h | inhibition, % at 10.9 µM | AID 743093;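 active means inhibition above the mean plus 3 SD of compounds within the control limits, set per campaign, cut at about 38% in these data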;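 further: 0% = DMSO wells and 100% = medium only without gametocytes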
Biofilm kill mix: mixtures killing C. albicans biofilm; C. albicans biofilm persisters + clotrimazole, fluorescence viability; primary screen in compound mixtures of four per well; inhibition, % at 7.6 µM; 120,000 compounds, 0.02% hits; AID 1242;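 active means inhibition above 30.3% in the primary screen of four-compound pools, then above 30% when the compound was retested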;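 further: compounds exposed to preformed 24 h biofilms for 48 h; 0% = untreated biofilm control and 100% = clotrimazole plus chlorhexidine kill blank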
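Test system: C. albicans biofilms. Buffer or medium: RPMI/MOPS medium, pH 7.0. Timing: 48 h compound exposure at 37 °C. Technique: Alamar Blue fluorescence. Evaluation: percent inhibition of biofilm viability.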
Furin inh: inhibitors of human furin; inhibition, % at 20 µM or 30 µM; 220,000 compounds, 0.061% hits; AID 463115; purified furin, fluorogenic substrate cleavage; P09958; in the data active means inhibition above about 25%
Target sequence (P09958 108-714 limits assumed): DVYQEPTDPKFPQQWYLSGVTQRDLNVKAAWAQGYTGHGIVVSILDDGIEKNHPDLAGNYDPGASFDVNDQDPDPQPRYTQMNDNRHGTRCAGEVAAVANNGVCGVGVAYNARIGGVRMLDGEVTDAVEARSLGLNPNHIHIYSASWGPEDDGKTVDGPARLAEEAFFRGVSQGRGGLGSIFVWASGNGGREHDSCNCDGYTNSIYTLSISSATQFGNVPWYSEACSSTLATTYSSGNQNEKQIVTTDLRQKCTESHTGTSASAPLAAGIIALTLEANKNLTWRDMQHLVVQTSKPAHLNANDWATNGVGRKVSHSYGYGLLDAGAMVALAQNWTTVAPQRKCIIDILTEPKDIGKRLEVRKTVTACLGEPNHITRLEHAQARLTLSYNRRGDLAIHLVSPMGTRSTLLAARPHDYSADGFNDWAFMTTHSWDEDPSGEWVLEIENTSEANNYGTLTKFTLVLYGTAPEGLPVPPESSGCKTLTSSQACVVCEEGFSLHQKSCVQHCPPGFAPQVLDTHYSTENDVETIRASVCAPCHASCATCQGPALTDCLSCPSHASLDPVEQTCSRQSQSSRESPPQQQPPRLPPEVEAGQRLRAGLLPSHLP
Numbers without * were called inactive; · = no result given. Rows were chosen to be rich in hits. Some 0.11% of all compounds tested hit in one or more screens of this group.

SMILES	Pf gamet viab	Biofilm kill mix	Furin inh
c1csc(-c2nn3c(Cn4cnc5ccccc54)nnc3s2)c1	·	·	-10.9
CCN(CC)S(=O)(=O)c1ccc(Cl)c(NC(=O)COC(=O)c2cccn2C)c1	42.1*	5.0	-11.3
c1ccc(-c2cn(-c3ccccc3)c3[n+]2CCS3)cc1	-6.5	8.9	-21.8
Cc1cc(Cl)ccc1OCCCC(=O)N1CCOCC1	13.0	·	28.8*
NS(=O)(=O)c1ccc(N2CCCC2=O)c([N+](=O)[O-])c1	38.2*	18.6	-27.2
OC1C2(Cc3ccccc3)CN3CCN(C2)CC1(Cc1ccccc1)C3 (stereo unspecified)	-11.8	·	2.0
N#Cc1c(N)n(-c2cccc(O)c2)c2nc3ccccc3nc12	-7.2	3.8	-27.4
O=C(Nc1ccc(C(=O)N2CCOCC2)cc1)Nc1cccc2ccccc12	-16.6	-6.7	-6.9
CC[n+]1oc(-c2ccccc2)cc1C	10.1	9.9	-10.4
CCc1nnc(NS(=O)(=O)c2ccc(NC(=S)NC(=O)/C=C/c3ccccc3)cc2)s1	41.1*	2.1	-9.5
Cc1ccc(-c2cc(C(=O)NCc3cccnc3)no2)cc1	·	·	25.1*
COc1cccc2sc(Nc3nc(-c4cc5ccccc5oc4=O)cs3)nc12	·	10.7	-17.0
CCOC(=O)N1CCN(S(=O)(=O)c2ccc(C(=O)Nc3nnc(C)o3)cc2)CC1	-19.6	17.1	-2.5
Cc1c(NC(=O)C(C)N(c2ccccc2)S(C)(=O)=O)c(=O)n(-c2ccccc2)n1C (stereo unspecified)	-12.9	2.2	-19.9
C=CCN1C(=O)C2(OCCCO2)c2cc(Cl)ccc21	-6.4	·	·
O=C(CSC(=S)N1CCOCC1)Nc1nc(=O)c2ccccc2s1	·	14.7	-15.4
CC1(C)NC(=O)N(CCSc2ccc(Cl)cc2)C1=O	22.7	·	-17.7
OC1C2CN3CCN(C2)CC1(Cc1ccccc1)C3 (stereo unspecified)	·	12.6	30.0*
O=C(COC(=O)COc1ccccc1)NC1CCCc2ccccc21 (stereo unspecified)	·	25.6	-10.8
O=C(NNC(=O)[C@H]1CC=CC[C@H]1C(=O)O)c1ccc(Cl)cc1Cl	4.9	10.0	-26.0
Cc1cc(Cl)ccc1OCCCC(=O)N1CCCCC1	0.0	·	-7.8
CNc1nc(OCC(F)(F)F)nc(OCC(F)(F)F)n1	16.2	·	·
COc1ccc(S(=O)(=O)Nc2cc(C(C)C)c(O)cc2C)cc1	·	·	29.9*
COc1ccc([N+](=O)[O-])cc1N(CC(=O)NCCC1=CCCCC1)S(C)(=O)=O	-13.5	7.9	-9.0
CCCc1ccc(-c2cc(C(=O)NN3CCOCC3)c3ccccc3n2)cc1	0.7	·	-8.3
SMILES	Pf gamet viab	Biofilm kill mix	Furin inh
CCn1c(=O)c(C)nn2c3ccccc3nc12	11.7	·	-19.0
CC1=C(C(N)=O)C(c2cccs2)NC(=O)N1 (stereo unspecified)	1.8	13.7	-27.0
COc1ccc(C(=O)Oc2ccc(/C=N/O)cc2)cc1	39.9*	·	-17.1
CC1CCc2cc(F)ccc2N1C(=O)CCl (stereo unspecified)	·	16.4	-23.7
O=C(Nc1ccccc1C(F)(F)F)c1c(F)cccc1Cl	-15.9	18.2	-20.3
Cc1cccc2c(N)c3c(nc12)CCCC3 (tested in a mixture with another compound)	42.9*	22.8	-15.2
CCCCCc1nnc(NC(=O)C2CCCO2)s1 (stereo unspecified)	·	·	34.1*
CCN1CCN(C(=O)Nc2ccccc2OC)CC1	·	4.4	-16.3
CC(=O)c1cnc2ncnn2c1C	11.5	16.0	-21.2
Cc1ccc(NC(=O)c2[nH]cnc2C(=O)NN)cc1	39.6*	-1.6	-15.5
CCSc1ccccc1C(=O)Nc1nncs1	·	·	26.7*
Cn1ncc(Cl)c1C(=O)N1CCN(C(=O)c2ccco2)CC1	12.9	19.2	-32.1
Cc1ccc(Nc2nc(N)nc(CN3CCN(Cc4ccc5c(c4)OCO5)CC3)n2)cc1Cl	3.0	·	-28.8
COc1cccc(-n2nnc3c(=O)n(Cc4ccccc4Cl)cnc32)c1	5.3	11.7	28.0*
Cc1ccc2c(c1C)NC(C)CC2C (stereo unspecified)	-5.8	·	26.4*
Cc1ccc(SCCCCN2C(=O)NC(C)(C)C2=O)cc1	·	·	32.8*
COc1ccc(OC(=O)c2ccncc2)cc1	·	·	-19.7
COc1ccccc1OCCOCCOc1ccccc1Cl	50.8*	-16.2	-16.5
CC(=O)Nc1ccc(NC(=O)c2cccc(-c3cc4ccccc4oc3=O)c2)cc1	-6.1	15.4	-25.1
COc1ccccc1NC(=O)c1ccccc1NC(=O)c1cc(Cl)ccc1NC(=O)c1ccco1	39.4*	·	6.2
CC(=O)OC1CC[C@@]2(C)C(CCC3C2CC(=O)[C@@]2(C)C3CC3CC(C)=CC(=O)C32)C1 (stereo partly specified)	·	23.6	-19.6
COc1ccccc1-c1nc(-c2ccc(C)nc2OC)no1	-8.2	·	3.9
Cn1c(=O)n(C)c2cc(/C=N/N=C3/NC(=O)C(CC(=O)O)S3)ccc21 (stereo unspecified)	13.0	7.1	1.6
O=C(NC1CCCC1)C1CC1c1ccccc1 (stereo unspecified)	·	·	25.4*
CC(C)(C)c1ccc(-c2cn(-c3ccc(Br)cc3)c3[n+]2CCCS3)cc1	-4.1	31.4*	-18.3
SMILES	Pf gamet viab	Biofilm kill mix	Furin inh
Cc1ccc(S(=O)(=O)NC(=O)c2cc(C)n(-c3ccc(N(C)C)cc3)c2C)cc1	-43.3	14.6	-2.0
C/C(=N/NC(=O)c1cccs1)c1c(C)[nH]n(-c2nc3ccccc3s2)c1=O	56.1*	5.0	-7.4
CC(=O)OCC(=O)NCc1ccc2c(c1)OCO2	·	·	-14.1
O=C(Nc1ccccc1Sc1ccccc1)c1ccccc1F	·	·	-4.2
COc1cccc(OC)c1C(=O)Nn1c(C2CCC2)nc2ccccc2c1=O	-11.5	·	-23.2
CCc1nnc(NS(=O)(=O)c2ccc(NC(=S)NC(=O)/C=C/c3ccc(OC)cc3)cc2)s1	-15.2	12.0	-19.4
COC(=O)c1cn(NC(=O)c2ccc([N+](=O)[O-])cc2Cl)c(=O)c2ccccc12	-11.9	14.7	-19.0
CCOC(=O)c1c(CC(C)C)csc1/N=C/C1C(=O)CC(C)(C)CC1=O	11.9	6.8	-15.3
O=C(Nc1ccccc1C(F)(F)F)N1CCN(c2ccccn2)CC1	7.0	0.9	-12.5
COc1ccc(S(=O)(=O)Nc2cc(C)c(O)cc2C(C)C)cc1	-0.2	·	-10.5
C[C@H](CO)N1C[C@H](C)[C@@H](CN(C)Cc2ccccc2)Oc2c(NS(=O)(=O)c3cn(C)cn3)cccc2C1=O	0.0	·	·
O=C(COC(=O)CSc1ccc2ccccc2c1)NCc1ccc2c(c1)OCO2	47.6*	10.5	-21.2
O=C1CC2(CCCC2)CC(=O)N1c1ccccc1	·	12.2	-26.2
Cc1ccc(S(=O)(=O)N(C)c2c(C)ccc(S(=O)(=O)N3CCN(C)CC3)c2C)cc1	-2.9	15.3	-20.4
CCN(CC)S(=O)(=O)c1ccc(OC)c(NC(=S)Nc2ccc(C)c(C)c2)c1	5.0	18.5	-22.4
COc1ccccc1NC(=O)c1ccccc1Oc1ccccc1	-20.1	·	·
Cc1nnc(NC(=O)c2ccc(S(=O)(=O)N3CCc4ccccc4C3)cc2)o1	49.4*	5.1	-23.0
